Source: PMC8269116 (Journal of psychopharmacology (Oxford, England), 2019)
Several values for one entry are separate records, joined by “and”; a condition that tells them apart may be missing. Equal entries are not always repeated. Where two headings read alike, the source gives them in different places.

Legend:
DAT [1] = biological target: T1, DAT (Homo sapiens, UniProt Q01959); experiment: [3H]dopamine uptake inhibition in HEK 293 cells overexpressing human DAT; format: cell-based; conditions: for DAT/SERT ratio: 1/DAT IC50 : 1/SERT IC50, mean and 95% confidence interval
T1 sequence (Q01959 whole entry): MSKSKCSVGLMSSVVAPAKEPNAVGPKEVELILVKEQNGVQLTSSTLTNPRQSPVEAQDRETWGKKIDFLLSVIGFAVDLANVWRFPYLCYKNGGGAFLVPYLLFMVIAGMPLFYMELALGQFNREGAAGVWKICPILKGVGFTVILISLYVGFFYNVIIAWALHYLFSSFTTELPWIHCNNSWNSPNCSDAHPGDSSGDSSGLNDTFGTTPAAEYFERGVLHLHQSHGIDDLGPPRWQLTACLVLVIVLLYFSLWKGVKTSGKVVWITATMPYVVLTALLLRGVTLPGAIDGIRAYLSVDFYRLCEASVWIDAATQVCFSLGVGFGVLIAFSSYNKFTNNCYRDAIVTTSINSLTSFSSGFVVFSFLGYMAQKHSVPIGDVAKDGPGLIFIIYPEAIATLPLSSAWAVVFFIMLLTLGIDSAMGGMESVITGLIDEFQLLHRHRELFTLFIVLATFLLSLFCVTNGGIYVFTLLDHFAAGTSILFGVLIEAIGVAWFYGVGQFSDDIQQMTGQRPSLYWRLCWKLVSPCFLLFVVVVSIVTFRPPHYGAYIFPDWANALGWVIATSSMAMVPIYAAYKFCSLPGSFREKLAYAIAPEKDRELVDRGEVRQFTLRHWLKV

[2] = biological target: human 5-HT transporter (SERT) (Homo sapiens, UniProt P31645); experiment: [3H]5-HT uptake inhibition in HEK 293 cells overexpressing human SERT; format: cell-based
Sequence of human 5-HT transporter (SERT) (P31645 whole entry): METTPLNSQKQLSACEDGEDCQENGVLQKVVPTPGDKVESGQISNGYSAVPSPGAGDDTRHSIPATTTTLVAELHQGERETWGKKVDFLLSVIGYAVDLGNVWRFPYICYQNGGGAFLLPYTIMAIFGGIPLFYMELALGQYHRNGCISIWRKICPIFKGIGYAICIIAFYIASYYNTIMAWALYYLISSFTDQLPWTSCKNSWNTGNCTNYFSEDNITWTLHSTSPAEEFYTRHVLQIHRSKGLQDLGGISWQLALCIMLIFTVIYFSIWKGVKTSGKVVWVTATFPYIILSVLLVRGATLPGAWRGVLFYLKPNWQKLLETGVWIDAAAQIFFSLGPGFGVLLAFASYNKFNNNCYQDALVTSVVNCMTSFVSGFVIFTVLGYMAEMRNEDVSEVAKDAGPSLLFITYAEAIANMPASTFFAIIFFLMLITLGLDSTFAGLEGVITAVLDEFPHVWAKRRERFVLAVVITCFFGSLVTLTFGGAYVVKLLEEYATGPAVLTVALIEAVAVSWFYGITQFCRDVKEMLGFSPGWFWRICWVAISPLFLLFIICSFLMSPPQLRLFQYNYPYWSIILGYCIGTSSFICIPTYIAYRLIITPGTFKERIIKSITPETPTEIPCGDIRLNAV

NET [3] = biological target: T2, NET (Homo sapiens, UniProt P23975); experiment: Radioligand binding, N-methyl-[3H]nisoxetine displacement
T2 sequence (P23975 whole entry): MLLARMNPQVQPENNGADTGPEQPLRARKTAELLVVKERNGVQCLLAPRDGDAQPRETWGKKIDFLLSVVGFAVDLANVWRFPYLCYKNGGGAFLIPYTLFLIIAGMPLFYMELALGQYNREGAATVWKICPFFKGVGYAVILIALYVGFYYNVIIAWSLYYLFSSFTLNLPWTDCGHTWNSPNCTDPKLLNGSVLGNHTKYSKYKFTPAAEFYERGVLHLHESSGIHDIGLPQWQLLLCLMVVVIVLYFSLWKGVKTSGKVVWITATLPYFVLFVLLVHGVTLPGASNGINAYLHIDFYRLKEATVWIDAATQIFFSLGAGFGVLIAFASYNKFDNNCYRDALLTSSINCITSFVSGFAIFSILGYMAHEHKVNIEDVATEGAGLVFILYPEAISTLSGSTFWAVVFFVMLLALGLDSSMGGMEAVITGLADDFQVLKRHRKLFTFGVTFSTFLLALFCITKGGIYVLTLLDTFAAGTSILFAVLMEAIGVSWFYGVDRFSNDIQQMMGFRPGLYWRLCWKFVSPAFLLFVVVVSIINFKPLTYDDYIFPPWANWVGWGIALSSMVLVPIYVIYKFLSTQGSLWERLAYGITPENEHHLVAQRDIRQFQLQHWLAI

DAT [4] = biological target: T1, DAT; experiment: Radioligand binding, [3H]WIN35,428 displacement
SERT = SERT (Homo sapiens, UniProt P31645); experiment: Radioligand binding, [3H]citalopram displacement
Sequence of SERT (P31645 whole entry): as the sequence (P31645 whole entry) above

dopamine D2 receptors = dopamine D2 receptors (Homo sapiens, UniProt P14416); experiment: Radioligand binding, [3H]spiperone displacement
Sequence of dopamine D2 receptors (P14416 whole entry): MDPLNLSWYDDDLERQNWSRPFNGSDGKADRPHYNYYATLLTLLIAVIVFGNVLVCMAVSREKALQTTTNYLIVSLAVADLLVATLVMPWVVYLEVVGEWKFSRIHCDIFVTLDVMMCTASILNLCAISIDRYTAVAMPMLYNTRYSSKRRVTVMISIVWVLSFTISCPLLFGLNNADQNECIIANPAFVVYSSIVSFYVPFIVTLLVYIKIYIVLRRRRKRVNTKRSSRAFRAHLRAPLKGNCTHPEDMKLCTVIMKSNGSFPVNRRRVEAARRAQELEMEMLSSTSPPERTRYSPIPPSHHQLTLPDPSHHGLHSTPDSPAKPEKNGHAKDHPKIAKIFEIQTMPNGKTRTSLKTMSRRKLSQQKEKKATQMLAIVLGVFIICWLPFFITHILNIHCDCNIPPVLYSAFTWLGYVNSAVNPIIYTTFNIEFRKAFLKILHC

[5] = biological target: T3, α1 adrenergic receptor (α1A) (Homo sapiens, UniProt P35348); experiment: Radioligand binding, [3H]prazosin displacement
T3 sequence (P35348 1-466): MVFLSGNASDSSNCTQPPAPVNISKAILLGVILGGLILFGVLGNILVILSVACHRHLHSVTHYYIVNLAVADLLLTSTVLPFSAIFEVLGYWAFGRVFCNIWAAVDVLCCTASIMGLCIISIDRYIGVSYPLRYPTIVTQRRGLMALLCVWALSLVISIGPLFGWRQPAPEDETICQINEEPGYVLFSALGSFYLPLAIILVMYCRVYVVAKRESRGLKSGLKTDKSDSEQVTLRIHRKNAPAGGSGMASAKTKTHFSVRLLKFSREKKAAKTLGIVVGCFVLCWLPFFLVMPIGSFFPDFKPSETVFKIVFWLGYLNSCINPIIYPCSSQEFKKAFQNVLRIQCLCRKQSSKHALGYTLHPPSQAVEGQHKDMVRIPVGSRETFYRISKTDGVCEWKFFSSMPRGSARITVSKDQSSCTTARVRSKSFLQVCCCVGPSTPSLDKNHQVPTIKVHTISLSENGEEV

[6] = biological target: T4, α2 adrenergic receptor (α2A) (Homo sapiens, UniProt P08913); experiment: Radioligand binding, [3H]rauwolscine displacement
T4 sequence (P08913 1-465): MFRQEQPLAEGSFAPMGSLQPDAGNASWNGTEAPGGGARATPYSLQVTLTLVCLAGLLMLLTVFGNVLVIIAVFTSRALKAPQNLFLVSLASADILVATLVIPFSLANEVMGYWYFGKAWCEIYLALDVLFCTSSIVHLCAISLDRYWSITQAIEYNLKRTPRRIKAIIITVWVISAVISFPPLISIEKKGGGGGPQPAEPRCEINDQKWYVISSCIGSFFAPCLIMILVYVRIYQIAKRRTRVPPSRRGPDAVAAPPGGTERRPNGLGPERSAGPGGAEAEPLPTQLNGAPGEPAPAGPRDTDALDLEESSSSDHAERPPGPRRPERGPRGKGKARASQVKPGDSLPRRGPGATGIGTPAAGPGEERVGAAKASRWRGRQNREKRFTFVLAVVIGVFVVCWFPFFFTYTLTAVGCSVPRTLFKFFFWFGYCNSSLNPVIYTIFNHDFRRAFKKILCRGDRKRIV

5-HT1A receptor = biological target: T5, 5-HT1A receptor (Homo sapiens, UniProt P08908); experiment: Radioligand binding, [3H]8-hydroxy-2-
T5 sequence (P08908 1-422): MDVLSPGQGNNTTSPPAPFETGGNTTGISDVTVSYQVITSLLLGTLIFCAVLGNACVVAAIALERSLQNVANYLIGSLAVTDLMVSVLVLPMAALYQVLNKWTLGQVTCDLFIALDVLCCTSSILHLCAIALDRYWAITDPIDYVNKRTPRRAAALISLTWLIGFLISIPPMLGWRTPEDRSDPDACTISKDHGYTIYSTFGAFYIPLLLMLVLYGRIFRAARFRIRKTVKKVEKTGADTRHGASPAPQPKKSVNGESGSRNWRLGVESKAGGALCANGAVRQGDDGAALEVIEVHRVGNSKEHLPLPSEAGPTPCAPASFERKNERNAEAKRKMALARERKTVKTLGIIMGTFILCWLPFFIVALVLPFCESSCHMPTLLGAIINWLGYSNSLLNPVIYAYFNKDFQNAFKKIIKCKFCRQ

5-HT2A receptor = 5-HT2A receptor (Homo sapiens, UniProt P28223); experiment: Radioligand binding, [3H]ketanserin displacement
Sequence of 5-HT2A receptor (P28223 whole entry): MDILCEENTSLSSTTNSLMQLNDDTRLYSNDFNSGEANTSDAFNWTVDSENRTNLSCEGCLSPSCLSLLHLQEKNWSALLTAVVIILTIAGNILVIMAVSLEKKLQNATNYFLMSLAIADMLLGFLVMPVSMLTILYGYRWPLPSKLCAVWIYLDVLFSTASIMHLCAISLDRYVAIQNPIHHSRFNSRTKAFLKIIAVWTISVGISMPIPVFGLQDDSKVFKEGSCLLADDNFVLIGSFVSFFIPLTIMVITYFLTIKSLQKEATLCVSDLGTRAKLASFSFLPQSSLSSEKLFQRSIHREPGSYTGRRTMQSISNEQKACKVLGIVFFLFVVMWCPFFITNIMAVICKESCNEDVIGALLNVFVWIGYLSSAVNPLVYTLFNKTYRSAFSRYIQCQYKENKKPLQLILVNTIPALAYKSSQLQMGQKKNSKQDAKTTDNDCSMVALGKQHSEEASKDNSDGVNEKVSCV

5-HT2C receptor = biological target: T6, 5-HT2C receptor (Homo sapiens, UniProt P28335); experiment: biochemical; format: binding
T6 sequence (P28335 33-458): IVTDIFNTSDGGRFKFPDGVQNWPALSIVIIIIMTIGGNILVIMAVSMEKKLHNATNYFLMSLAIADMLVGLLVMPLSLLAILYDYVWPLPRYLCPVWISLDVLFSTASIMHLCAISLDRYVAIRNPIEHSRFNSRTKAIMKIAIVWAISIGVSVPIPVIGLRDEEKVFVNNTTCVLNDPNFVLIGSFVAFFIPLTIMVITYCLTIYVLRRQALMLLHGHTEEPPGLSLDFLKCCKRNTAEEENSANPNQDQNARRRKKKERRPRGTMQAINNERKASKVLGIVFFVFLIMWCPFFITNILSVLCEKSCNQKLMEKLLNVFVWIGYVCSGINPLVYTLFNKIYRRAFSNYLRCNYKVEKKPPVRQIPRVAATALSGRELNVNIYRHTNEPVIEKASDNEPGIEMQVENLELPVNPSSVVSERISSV

rat TAAR1 = rat TAAR1 (Rattus norvegicus, UniProt Q923Y9); experiment: Radioligand binding, [3H]RO5166017 displacement
Sequence of rat TAAR1 (Q923Y9 whole entry): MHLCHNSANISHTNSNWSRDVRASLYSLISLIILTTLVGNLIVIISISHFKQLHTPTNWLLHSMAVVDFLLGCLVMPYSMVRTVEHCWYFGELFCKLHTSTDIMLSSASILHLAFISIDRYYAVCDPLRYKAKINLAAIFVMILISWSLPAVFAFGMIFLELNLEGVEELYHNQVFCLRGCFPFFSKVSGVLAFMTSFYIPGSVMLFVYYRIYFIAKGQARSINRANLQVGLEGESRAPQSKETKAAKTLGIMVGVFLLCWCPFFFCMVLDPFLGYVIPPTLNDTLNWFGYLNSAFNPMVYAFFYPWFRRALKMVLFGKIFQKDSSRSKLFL

mouse TAAR1 = mouse TAAR1 (Mus musculus, UniProt Q923Y8); experiment: Radioligand binding, [3H]RO5166017 displacement
Sequence of mouse TAAR1 (Q923Y8 whole entry): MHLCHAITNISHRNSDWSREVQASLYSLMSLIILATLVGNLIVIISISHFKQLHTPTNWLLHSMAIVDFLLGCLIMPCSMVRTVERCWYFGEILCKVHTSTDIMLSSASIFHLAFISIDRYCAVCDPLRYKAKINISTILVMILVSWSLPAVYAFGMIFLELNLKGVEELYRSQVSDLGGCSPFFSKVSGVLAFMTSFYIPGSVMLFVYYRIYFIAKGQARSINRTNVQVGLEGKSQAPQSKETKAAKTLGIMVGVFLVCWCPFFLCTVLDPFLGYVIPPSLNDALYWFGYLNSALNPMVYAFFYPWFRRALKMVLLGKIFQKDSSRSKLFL

human TAAR1 = biological target: T7, human TAAR1 (Homo sapiens, UniProt Q96RJ0); experiment: Human TAAR1 activation, cAMP assay in HEK 293 cells; format: cell-based
T7 sequence (Q96RJ0 1-339): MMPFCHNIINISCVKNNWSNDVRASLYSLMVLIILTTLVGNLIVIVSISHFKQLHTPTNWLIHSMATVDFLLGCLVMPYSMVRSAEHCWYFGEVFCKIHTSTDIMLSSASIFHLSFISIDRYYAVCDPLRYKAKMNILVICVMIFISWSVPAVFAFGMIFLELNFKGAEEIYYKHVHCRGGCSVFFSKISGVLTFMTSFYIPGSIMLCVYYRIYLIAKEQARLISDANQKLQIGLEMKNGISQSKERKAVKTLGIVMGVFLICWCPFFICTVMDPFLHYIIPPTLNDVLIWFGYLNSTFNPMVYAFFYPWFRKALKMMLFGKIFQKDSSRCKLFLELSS
Outline: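 Recombinant HEK 293 cells expressing human TAAR1 were pelleted, resuspended, seeded at 80,000/well and incubated 20 h at 37 °C. After a PBS wash, the cells were preincubated 60 min at 37 °C in KRB with 1 mM IBMX. Test compound (300 pM–30 μM, duplicate), β-phenylethylamine (maximal response) or basal control was added for 40 min at 37 °C. Cells were lysed 120 min at RT with Ru-cAMP Alexa700 anti-cAMP antibody mix, and fluorescence was read against a per-plate cAMP standard curve (0.13 nM–10 μM).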

NET [7] = biological target: T2, NET; experiment: [3H]norepinephrine uptake inhibition in HEK 293 cells overexpressing human NET; format: cell-based
human 5-HT2B receptor = human 5-HT2B receptor (Homo sapiens, UniProt P41595); experiment: 5-HT2B receptor activation, FLIPR calcium assay in HEK 293 cells; format: cell-based
Sequence of human 5-HT2B receptor (P41595 whole entry): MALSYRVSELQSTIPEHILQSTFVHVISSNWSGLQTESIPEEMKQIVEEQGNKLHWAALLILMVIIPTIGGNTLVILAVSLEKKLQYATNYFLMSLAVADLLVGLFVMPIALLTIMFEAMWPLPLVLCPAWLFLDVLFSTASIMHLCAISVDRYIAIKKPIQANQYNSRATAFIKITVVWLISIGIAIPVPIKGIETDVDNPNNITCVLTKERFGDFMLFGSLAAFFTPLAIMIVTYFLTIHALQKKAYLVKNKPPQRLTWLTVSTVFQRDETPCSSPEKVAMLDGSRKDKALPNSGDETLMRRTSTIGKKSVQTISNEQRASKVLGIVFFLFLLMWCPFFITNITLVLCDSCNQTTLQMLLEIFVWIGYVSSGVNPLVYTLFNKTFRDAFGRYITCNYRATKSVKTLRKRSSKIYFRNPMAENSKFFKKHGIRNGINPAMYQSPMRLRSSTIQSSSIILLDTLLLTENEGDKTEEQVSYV

[8] = healthy human subjects, oral MDMA; ref Schmid et al., 2016; cited from earlier work
[9] = rat plasma, subcutaneous methylone; ref Elmore et al., 2017; cited from earlier work
[10] = after subcutaneous injection of methylone; ref Stefkova et al., 2017; cited from earlier work
[11] = ref Lopez-Arnau et al., 2013, cited from earlier work

SMILES	DAT/SERT ratio (DAT [1])	IC50 (NET [7]) [nM]	IC50 (DAT [1]) [µM]	IC50 [2] [µM]	Ki (NET [3]) [µM]	Ki (DAT [4]) [µM]	Ki (SERT) [µM]	Ki (dopamine D2 receptors) [µM]	Ki [5] [µM]	Ki [6] [µM]	Ki (5-HT1A receptor) [µM]	Ki (5-HT2A receptor) [µM]	Ki (rat TAAR1) [nM]	Ki (mouse TAAR1) [nM]	further results
COc1cc(CC(C)N)ccc1O (stereo not shown) [HMA, 4-hydroxy-3-methyoxyamphetamine]	270 (96–830)	–	–	–	–	–	–	–	–	–	–	–	–	–	maximum dopamine transporter inhibition (DAT [1]; partial inhibition of dopamine uptake): 66%; IC50 ([2]; read-out: SERT IC50, 5-HT uptake inhibition, mean and 95% confidence interval): 35 µM; Ki (NET [3]; read-out: NET Ki, mean±SD, n=3): > 8.8 µM; Ki (DAT [4]; read-out: DAT Ki, mean±SD, n=3): > 8.5 µM; Ki (SERT; read-out: SERT Ki, mean±SD, n=3): > 7.4 µM; Ki (dopamine D2 receptors; read-out: D2 Ki, mean±SD, n=3): > 13 µM; Ki ([5]; read-out: α1A Ki, mean±SD, n=3): > 9.5 µM; Ki ([6]; read-out: α2A Ki, mean±SD, n=3): > 4.7 µM; Ki (5-HT1A receptor; read-out: 5-HT1A Ki, mean±SD, n=3): > 18 µM; Ki (5-HT2A receptor; read-out: 5-HT2A Ki, mean±SD, n=3): > 12 µM; Ki (5-HT2C receptor; read-out: 5-HT2c Ki, mean±SD, n=3): > 5.1 µM; Ki (rat TAAR1; read-out: TAAR1rat Ki, mean±SD, n=3): 150 ± 20 nM; Ki (mouse TAAR1; read-out: TAAR1mouse Ki, mean±SD, n=3): 50 ± 20 nM; EC50 (human TAAR1; read-out: human TAAR1 activation EC50): 10.4 µM and 10 µM; human TAAR1 activation efficacy (human TAAR1; β-phenylethylamine as maximal response): 51 ± 12%
CC(N)Cc1ccc2c(c1)OCO2 (stereo not shown) [MDA, 3,4-methylenedioxyamphetamine, reference compound]	–	380	17	4.3	> 8.8	> 8.5	> 7.4	> 13	8.8 ± 0.6	2.6 ± 0.1	9 ± 0.8	3.2 ± 0.8	220 ± 30	180 ± 30	EC50 (human 5-HT2B receptor): 200 ± 10 nM; 5-HT2B receptor activation efficacy (human 5-HT2B receptor; relative to 5-HT activity defined as 100%): 51 ± 7%; Cmax as % of the Cmax of MDMA [8]: 4–8%
CNC(C)C(=O)c1ccc2c(c1)OCO2 (stereo not shown) [Methylone, 3,4-methylenedioxymethcathinone, reference compound]	2.7 (1.9–3.8)	560	6.6	18	> 8.7	2.3 ± 0.1	> 7.5	> 13	> 9.5	> 5	> 17	> 12	> 5000	> 4700	Ki (5-HT2C receptor): > 14 µM; time at which Cmax was reached [9]: 15 min; brain vs. serum concentration, times higher [10]: approximately five; time of maximum brain and serum concentrations [10]: 30 min; Tmax ([11]; 15 mg/kg oral dose): 30 min; Tmax ([11]; 30 mg/kg oral dose): 60 min
